# PDI turbidity = blocks human protein disulfide isomerase activity | AID 588391 | PDI insulin aggregation turbidity, A650, 90 min | inhibition, % at 10 µM | actives 0.052% (n = 350,000);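 active = mean inhibition across replicates of 30% or more, whatever share of single replicates reach that level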
# Target sequence (P07237 whole entry, looked up): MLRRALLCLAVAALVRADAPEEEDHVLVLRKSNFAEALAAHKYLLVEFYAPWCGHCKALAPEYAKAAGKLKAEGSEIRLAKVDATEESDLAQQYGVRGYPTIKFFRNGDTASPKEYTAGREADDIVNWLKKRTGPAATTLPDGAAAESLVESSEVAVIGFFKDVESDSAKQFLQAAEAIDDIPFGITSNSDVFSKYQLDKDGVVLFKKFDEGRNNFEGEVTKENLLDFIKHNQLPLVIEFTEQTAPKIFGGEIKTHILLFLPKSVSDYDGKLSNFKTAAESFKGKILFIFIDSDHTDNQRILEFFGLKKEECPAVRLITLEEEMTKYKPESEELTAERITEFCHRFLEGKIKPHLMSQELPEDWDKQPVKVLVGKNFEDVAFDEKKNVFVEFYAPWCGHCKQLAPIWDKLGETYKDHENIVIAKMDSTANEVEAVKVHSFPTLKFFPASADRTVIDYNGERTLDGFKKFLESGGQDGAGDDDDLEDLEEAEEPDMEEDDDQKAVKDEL
# ERp5 block = ERp5 (human) disulfide isomerase inhibition; ERp5 insulin aggregation, absorbance 650 nm, 90 min; inhibition, % at 9.99 µM; actives 0.05% (n = 350,000);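 active = mean replicate inhibition above about 25%, with every replicate also reaching it, limit read from the data, passing the limit was not always enough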
# S100A4 inh HTS = S100A4-myosin IIA interaction inhibition; AID 652163; P26447; actives 0.14% (n = 360,000); inhibition, % at 10.7 µM; S100A4/TAMRA-MyoIIA peptide fluorescence polarization;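 active = mean inhibition of at least 70% across replicates, with every replicate also reaching that level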
# Target sequence (P26447 whole entry, looked up): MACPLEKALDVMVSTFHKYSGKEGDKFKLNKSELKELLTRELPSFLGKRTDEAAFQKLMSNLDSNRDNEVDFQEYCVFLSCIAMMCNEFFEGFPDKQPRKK
#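 Compound dosing: one dose per compound; test system: human S100A4 monomer with TAMRA-labelled myosin IIA peptide; probe or stimulus: TAMRA-labelled myosin IIA heavy-chain peptide probe, 5 nM; medium: HEPES buffer with Ca2+, pH 7.2; schedule: 5 min incubation before reading; benchmarks: neutral control DMSO, positive control TFP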
# SIRT5 block = blocks human SIRT5 desuccinylation of peptide. AID 652115. inhibition, % at 15 µM. Q9NXA8. actives 1.1% (n = 330,000). Purified SirT5, succinyl-peptide AMC, trypsin-coupled fluorescence; in the data active = inhibition above about 15%
# GSIS activator = primary screen for activators of insulin secretion dependent on glucose, INS-1E cells, GLuc reporter luminescence | AID 743287 | actives 0.61% (n = 370,000) | activation, % at 16.6 µM | INS-1E GLuc reporter insulin secretion, 2-3 h;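 active = lowest replicate activation of at least 40%, so every replicate reaches that level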;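 also: 0% = median of neutral control wells and 100% = median of IBMX positive control wells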
# Starred values were filed as active, the others as inactive; · = no result shown. Shown are actives, neighbours in structure and some others; about 1.5% of the full set was active somewhere.
SMILES,PDI turbidity,ERp5 block,S100A4 inh HTS,SIRT5 block,GSIS activator
CC(C)NC(=O)N(C)C[C@@H]1Oc2cc(C#C[C@@H](C)O)ccc2S(=O)(=O)N([C@H](C)CO)C[C@@H]1C,·,1.3,9.8,2.1,4.7
C[C@@H]1CN([C@H](C)CO)C(=O)CCCn2nncc2CO[C@@H]1CN(C)C(=O)Nc1ccc2c(c1)OCCO2,·,2.6,-35.9,-2.3,6.3
Cc1ncc(CSc2ccc(Cl)cc2)c(CO)c1O,-0.9,5.0,4.5,-4.2,-0.8
N#C[C@@H]1[C@H](c2ccccc2)[C@H](CO)N1C(=O)CCN1CCCCC1,·,-0.4,9.2,-2.1,2.9
C[C@@H]1CN([C@@H](C)CO)C(=O)c2cc(-c3ccccc3F)cnc2O[C@@H]1CN(C)C,·,-8.1,-2.5,-3.3,20.1
COc1ccc(C(=O)Cc2ccccc2)cc1OC,0.6,·,·,·,28.8
COc1cccc(-c2ccc3n(c2=O)C[C@H]2[C@H](CO)[C@@H](C(=O)N(C)C)[C@@H]3N2CC2CC2)c1,·,1.9,2.3,-11.1,5.0
CCCC#Cc1ccc2c(c1)O[C@H](CN(C)C(=O)c1ccccc1F)[C@H](C)CN([C@H](C)CO)S2(=O)=O,·,-2.8,18.3,18.0*,-32.8
O=C(NC[C@H]1[C@H](c2ccccc2)[C@H](CO)N1Cc1cccnc1)c1ccccn1,·,1.5,4.5,17.1*,4.2
O=C(c1ccccc1)N1CC(=O)N2[C@@H](CO)[C@H](c3ccc(/C=C/c4ccccc4)cc3)[C@@H]2C1,·,·,·,·,17.0
CC(=O)c1ccc(OCc2cn(CC(=O)c3ccc(O)cc3)nn2)c(C)c1,29.9,0.0,0.3,1.0,-13.5
C[C@@H]1CN([C@@H](C)CO)C(=O)Cc2cc(NS(=O)(=O)c3cccs3)ccc2O[C@@H]1CN(C)Cc1ccccc1,·,1.4,1.1,0.9,-3.0
CCCCSc1nc2[nH]ncc2c(=O)[nH]1,10.0,-1.1,-6.6,-1.7,68.9*
C[C@@H]1CN([C@H](C)CO)C(=O)c2cccc(NC(=O)NC3CCCCC3)c2O[C@@H]1CN(C)Cc1ccc(C(=O)O)cc1,·,-4.6,-4.8,0.7,0.4
O=C(C[C@@H]1CC[C@H]2[C@@H](COC[C@@H](O)CN2CC2CCCCC2)O1)NCc1ccc(F)cc1,·,0.4,115.8*,8.9,0.9
COc1ccccc1S(=O)(=O)N1CCN(S(=O)(=O)c2cccs2)CC1,-2.9,-11.3,-2.3,-4.3,5.8
C[C@@H]1CCCCO[C@@H](CN(C)C(=O)Cc2ccccc2)[C@H](C)CN([C@H](C)CO)C(=O)c2cc(NS(=O)(=O)c3ccc(F)cc3)ccc2O1,·,·,·,·,-20.8
C[C@H](CO)N1C[C@H](C)[C@@H](CN(C)S(=O)(=O)c2cccs2)Oc2c(NS(=O)(=O)c3cccs3)cccc2C1=O,·,·,·,·,-14.8
O=C(NCC1OCCc2ccccc21)c1ccc(NC(=O)c2cccc(Br)c2)cc1 (stereo not drawn),-5.4,·,·,·,253.1*
O=C(COc1ccc(-n2ccnc2)cc1)Nc1cccc(Cl)c1,1.3,5.6,-3.4,22.5*,-40.8
CCOc1nc(CC(C)C)c2c(c1C#N)CC(C)(C)OC2,-1.2,5.0,25.3,-3.7,51.2*
C[C@H]1CCCCO[C@@H](CN(C)Cc2ccc(C(F)(F)F)cc2)[C@@H](C)CN([C@@H](C)CO)C(=O)c2cc(NS(=O)(=O)c3ccc(Cl)cc3)ccc2O1,·,0.7,-8.9,15.5*,-3.1
Cc1ccccc1-c1ccc([C@H]2[C@@H](CO)N3C(=O)CN(C(=O)c4cccnc4)C[C@H]23)cc1,·,·,·,·,-15.9
C[C@H](CO)N1C[C@H](C)[C@H](CN(C)Cc2ccc3c(c2)OCO3)Oc2ccc(NS(=O)(=O)c3cn(C)cn3)cc2C1=O,·,0.0,-10.7,-14.9,19.1
C[C@@H]1CN([C@H](C)CO)C(=O)c2cccc(NC(=O)Nc3ccc4c(c3)OCO4)c2O[C@H]1CN(C)Cc1ccc(Oc2ccccc2)cc1,·,32.3*,-5.5,2.8,-10.4
SMILES,PDI turbidity,ERp5 block,S100A4 inh HTS,SIRT5 block,GSIS activator
COc1cc(CNC(=O)Nc2nc(C(N)c3ccccc3)cs2)cc(OC)c1OC (stereo not drawn),1.4,1.5,3.5,21.1*,-3.5
COc1ccc(CCCC(=O)NC2CCCCC2)cc1,-5.4,·,·,·,·
Cc1ccc(-c2nc3ncccn3c2N)cc1,·,3.8,-9.6,0.7,21.3
O=C(CC(C(=O)O)c1ccc(Cl)cc1)c1ccc(Br)cc1 (stereo not drawn),3.6,1.7,0.3,17.0*,8.6
CO[C@H]1CN(C)C(=O)c2ccc(NS(=O)(=O)c3ccccc3)cc2OC[C@H](C)N(Cc2cccnc2)C[C@@H]1C,·,-0.6,79.4*,2.4,-14.3
CC(=O)N(C)C[C@@H]1Oc2ncc(-c3ccccc3C)cc2C(=O)N([C@H](C)CO)C[C@H]1C,·,-5.6,1.0,32.3*,5.5
CCCC#Cc1ccc2c(c1)O[C@@H](CN(C)C(=O)c1ccccc1F)[C@@H](C)CN([C@@H](C)CO)S2(=O)=O,·,4.2,-4.3,16.9*,-6.4
CCSc1ccc2nnc(-c3ccc(F)cc3)n2n1,0.6,-0.1,-2.5,5.5,60.8*
Cn1nnnc1Sc1ncnc2scc(-c3ccc(F)cc3)c12,0.3,·,·,·,60.7*
C[C@H]1CCCCO[C@H](CN(C)CC2CCCCC2)[C@@H](C)CN([C@@H](C)CO)C(=O)c2cc(NS(=O)(=O)c3cn(C)cn3)ccc2O1,·,1.5,56.5,-2.4,7.2
COc1cc(/C=N/NC(=O)CNC(=O)c2ccncc2)ccc1O,-1.9,1.6,-0.6,2.6,11.6
CCCSc1ccc([C@@H]2[C@H]3C(=O)N(CC)C(=O)[C@H]3[C@]3(C(=O)OC)CCCN23)cc1,-1.2,1.4,-14.7,36.2*,8.4
O=C(/C=C/c1ccc(F)cc1)c1cc(Br)ccc1O,-2.1,0.1,-1.9,16.1*,-3.7
CC1=NCCN1CCNC(=O)Nc1cc(C)cc(C)c1,-1.5,1.8,-2.3,21.4*,3.3
CCCNC(=O)N(C)C[C@H]1Oc2cc(-c3cccnc3)ccc2S(=O)(=O)N([C@@H](C)CO)C[C@H]1C,·,-0.2,6.5,0.4,6.7
CCC(C)NC(=O)CN1C(=O)NC2NC(=O)NC21 (stereo not drawn),1.4,8.1,32.5,-1.0,9.2
C[C@@H](NC(=O)C[C@@H]1CC[C@H](NC(=O)c2cccnc2)[C@H](CO)O1)c1ccccc1,·,3.1,-1.8,4.6,10.6
COc1ccc(S(=O)(=O)N2CCCCN3[C@H](C2)[C@@H](c2ccc(C#CC(C)C)cc2)[C@@H]3CO)cc1,·,0.4,-14.1,16.5*,6.3
Cc1noc(C)c1NC(=O)Nc1ccc2c(c1)C(=O)N([C@H](C)CO)C[C@H](C)[C@H](CN(C)C(=O)Cc1ccccc1)OCCCC[C@H](C)O2,·,1.7,0.6,6.5,4.1
O=C(Nc1ccc(S(=O)(=O)Nc2nccs2)cc1)c1cccc(F)c1,-0.9,-1.9,2.3,31.7*,-0.8
CN(C)C(=O)c1cccc(-c2ccc3c(c2)[C@H]2[C@H](CCN2C(=O)c2ccccc2)[C@@H](CO)N3C)c1,·,-5.7,32.9,15.2*,-23.1
